From ChEMBL document CHEMBL4823250, “Discovery of thalidomide-based PROTAC small molecules as the highly efficient SHP2 degraders” (Eur J Med Chem, 2021)
Active and inactive are the calls of the source. The calls are words filed in the database; no cut-off is given here.

Legend:
[1] = target: T1, Protein cereblon/Tyrosine-protein phosphatase non-receptor type 11 (Homo sapiens, UniProt Q06124+Q96SW2); test: Protac activity at SHP2/CRBN in human MV4-11 cells assessed as SHP2 degradation at 8 nM measured after 12 hrs by Western blot analysis relative to control; assay type: cell-based
Method in brief: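 MV4-11 cells (IMDM, 10% FBS, 37 °C, 5% CO2) plated at 1.0×10^6 cells/well and exposed 12 h to 8 or 200 nM. Lysis in RIPA with protease inhibitors, then SDS-PAGE, nitrocellulose transfer and anti-human SHP2 immunoblot. SHP2 signal normalized to GAPDH and percent degradation quantified by densitometry. Reported as the average of two independent measurements.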
Target sequence in this assay (Q96SW2 whole entry partner, one chain of several): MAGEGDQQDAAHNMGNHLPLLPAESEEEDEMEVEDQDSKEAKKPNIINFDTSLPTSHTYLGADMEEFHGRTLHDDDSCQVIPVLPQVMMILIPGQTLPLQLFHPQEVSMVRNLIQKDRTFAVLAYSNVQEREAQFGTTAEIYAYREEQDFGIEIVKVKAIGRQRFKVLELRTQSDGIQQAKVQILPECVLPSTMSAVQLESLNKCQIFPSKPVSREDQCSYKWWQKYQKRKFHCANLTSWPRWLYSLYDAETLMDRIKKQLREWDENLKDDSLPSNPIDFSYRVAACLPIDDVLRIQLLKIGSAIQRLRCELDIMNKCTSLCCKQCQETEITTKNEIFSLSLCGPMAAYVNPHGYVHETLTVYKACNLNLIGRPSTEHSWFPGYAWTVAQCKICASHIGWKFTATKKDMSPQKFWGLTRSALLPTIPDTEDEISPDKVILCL

MV4-11 [2] = test: Antiproliferative activity against human MV4-11 cells assessed as inhibition of cell proliferation measured after 72 hrs by MTS assay; assay type: functional, cell-based; conditions: MV4-11, 72 h
Method in brief: (§1)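 MV4;11 (ATCC, STR-authenticated) in IMDM with 10% FBS, penicillin/streptomycin, 37 °C, 5% CO2. Seeded at 1.0–4.0 × 10^4 cells/well, rested 2 h, then exposed to 0.01% DMSO or graded compound concentrations for 72 h. MTS/PMS added for 2–4 h. IC50 from sigmoidal variable-slope nonlinear regression; mean ± SEM of at least three separate assays, each in triplicate.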

[3] = target: T2, Tyrosine-protein phosphatase non-receptor type 11 (Homo sapiens, UniProt Q06124); test: Inhibition of human SHP2 catalytic activity
T2 sequence (Q06124 whole entry): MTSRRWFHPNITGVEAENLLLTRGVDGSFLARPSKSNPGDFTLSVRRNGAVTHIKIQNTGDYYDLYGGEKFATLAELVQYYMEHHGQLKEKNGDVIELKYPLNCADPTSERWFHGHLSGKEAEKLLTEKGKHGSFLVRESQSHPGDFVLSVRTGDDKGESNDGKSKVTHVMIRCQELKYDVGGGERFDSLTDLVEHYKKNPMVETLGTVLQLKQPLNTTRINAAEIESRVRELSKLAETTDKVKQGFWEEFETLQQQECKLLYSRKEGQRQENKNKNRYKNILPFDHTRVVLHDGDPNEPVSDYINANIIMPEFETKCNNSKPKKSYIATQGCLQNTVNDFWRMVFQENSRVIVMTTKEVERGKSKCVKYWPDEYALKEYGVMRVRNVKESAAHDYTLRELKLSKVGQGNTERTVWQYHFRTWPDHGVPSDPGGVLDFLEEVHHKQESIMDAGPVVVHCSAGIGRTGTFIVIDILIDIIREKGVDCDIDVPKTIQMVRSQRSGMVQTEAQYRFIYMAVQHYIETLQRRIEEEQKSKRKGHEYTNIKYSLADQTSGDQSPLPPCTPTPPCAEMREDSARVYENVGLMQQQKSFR

MV4-11 [4] = test: Induction of apoptosis in human MV4-11 cells assessed as viable cells at 70 nM measured after 48 hrs by Annexin V/FITC-PI staining based flowcytometry assay (reference value: 91%); assay type: functional
MV4-11 [5] = test: Induction of apoptosis in human MV4-11 cells assessed as early apoptotic cells at 70 nM measured after 48 hrs by Annexin V/FITC-PI staining based flowcytometry assay (reference value: 2.99%); assay type: functional
MV4-11 [6] = test: Induction of apoptosis in human MV4-11 cells assessed as late apoptotic cells at 70 nM measured after 48 hrs by Annexin V/FITC-PI staining based flowcytometry assay (reference value: 5.95%); assay type: functional
MV4-11 [7] = test: Induction of apoptosis in human MV4-11 cells assessed as necrotic cells at 70 nM measured after 48 hrs by Annexin V/FITC-PI staining based flowcytometry assay (reference value: 0.07%); assay type: functional
MV4-11 [8] = test: Induction of apoptosis in human MV4-11 cells assessed as viable cells at 200 nM measured after 48 hrs by Annexin V/FITC-PI staining based flowcytometry assay (reference value: 91%); assay type: functional
MV4-11 [9] = test: Induction of apoptosis in human MV4-11 cells assessed as early apoptotic cells at 200 nM measured after 48 hrs by Annexin V/FITC-PI staining based flowcytometry assay (reference value: 2.99%); assay type: functional
MV4-11 [10] = test: Induction of apoptosis in human MV4-11 cells assessed as late apoptotic cells at 200 nM measured after 48 hrs by Annexin V/FITC-PI staining based flowcytometry assay (reference value: 5.95%); assay type: functional
MV4-11 [11] = test: Induction of apoptosis in human MV4-11 cells assessed as necrotic cells at 200 nM measured after 48 hrs by Annexin V/FITC-PI staining based flowcytometry assay (reference value: 0.07%); assay type: functional
MV4-11 [12] = test: Induction of apoptosis in human MV4-11 cells assessed as viable cells at 600 nM measured after 48 hrs by Annexin V/FITC-PI staining based flowcytometry assay (reference value: 91%); assay type: functional
MV4-11 [13] = test: Induction of apoptosis in human MV4-11 cells assessed as early apoptotic cells at 600 nM measured after 48 hrs by Annexin V/FITC-PI staining based flowcytometry assay (reference value: 2.99%); assay type: functional
MV4-11 [14] = test: Induction of apoptosis in human MV4-11 cells assessed as late apoptotic cells at 600 nM measured after 48 hrs by Annexin V/FITC-PI staining based flowcytometry assay (reference value: 5.95%); assay type: functional
MV4-11 [15] = test: Induction of apoptosis in human MV4-11 cells assessed as necrotic cells at 600 nM measured after 48 hrs by Annexin V/FITC-PI staining based flowcytometry assay (reference value: 0.07%); assay type: functional
MV4-11 [16] = test: Cytotoxicity against CRBN knock out human MV4-11 cells assessed as cell viability measured after 72 hrs by MTS assay; assay type: cell-based; conditions: MV4-11, 72 h
Method in brief: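 MV4;11 cells with CRBN knocked out, cultured in IMDM with 10% FBS, penicillin/streptomycin, 37 °C, 5% CO2. Seeded at 1.0–4.0 × 10^4 cells/well, rested 2 h, then given 0.01% DMSO or graded compound concentrations for 72 h. Viability by MTS/PMS over 2–4 h. IC50 from sigmoidal variable-slope fit; mean ± SEM of ≥3 assays in triplicate.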

MV4-11 [17] = test: Cytotoxicity against human MV4-11 cells assessed as cell viability measured after 72 hrs by MTS assay; assay type: functional, cell-based; conditions: MV4-11, 72 h; method in brief: as §1
MV4-11 [18] = test: Cell cycle arrest in human MV4-11 cells assessed as accumulation at G1 phase at 200 nM measured after 24 hrs by PI staining based flow cytometry assay; assay type: functional
Method in brief: (§2)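 MV4-11 cells treated 24 h, then washed twice in cold PBS and fixed in ethanol overnight at 4 °C. Stained with propidium iodide plus RNase for 15 min at 37 °C. Cell-cycle distribution measured by flow cytometry.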

[19] = target: T1, Protein cereblon/Tyrosine-protein phosphatase non-receptor type 11; test: Protac activity at SHP2/CRBN in human MV4-11 cells assessed as decrease in SHP2 protein level measured after 12 hrs by Western blot analysis; assay type: cell-based; conditions: dose 8-500 nM
Method in brief: (§3)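 MV4-11 cells, 1.0×10^6 cells/well, treated 12 h across a concentration series. Lysed in RIPA plus protease inhibitors, separated by SDS-PAGE onto nitrocellulose and immunoblotted for SHP2 with GAPDH as loading control. Band intensities normalized to GAPDH; DC50 derived from the quantified SHP2 levels.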
Target sequence in this assay (Q96SW2 whole entry partner, one chain of several): as the sequence (Q96SW2 whole entry partner, one chain of several) above

[20] = target: T1, Protein cereblon/Tyrosine-protein phosphatase non-receptor type 11; test: Protac activity at SHP2/CRBN in human MV4-11 cells assessed as induction of SHP2 degradation measured after 12 hrs by Western blot analysis; assay type: cell-based; method in brief: as §3
Target sequence in this assay (Q96SW2 whole entry, one chain of several): as the sequence (Q96SW2 whole entry partner, one chain of several) above

[21] = target: T1, Protein cereblon/Tyrosine-protein phosphatase non-receptor type 11; test: Protac activity at SHP2/CRBN in human MV4-11 cells assessed as SHP2 degradation at 100 nM measured after 6 hrs by Western blot analysis relative to control; assay type: cell-based
Target sequence in this assay (Q96SW2 whole entry partner, one chain of several): as the sequence (Q96SW2 whole entry partner, one chain of several) above

[22] = target: T1, Protein cereblon/Tyrosine-protein phosphatase non-receptor type 11; test: Protac activity at SHP2/CRBN in human MV4-11 cells assessed as SHP2 degradation at 100 nM measured after 24 hrs by Western blot analysis relative to control; assay type: cell-based
Target sequence in this assay (Q96SW2 whole entry partner, one chain of several): as the sequence (Q96SW2 whole entry partner, one chain of several) above

MV4-11 [23] = test: Cell cycle arrest in human MV4-11 cells assessed as accumulation at G1 phase measured after 24 hrs by PI staining based flow cytometry assay; assay type: functional; method in brief: as §2
[24] = target: T3, Tyrosine-protein phosphatase non-receptor type 11 (Homo sapiens) (UniProt Q06124); test: Induction of SHP2 degradation in CRBN knock out human MV4-11 cells at 8 to 200 nM measured after 12 hrs by Western blot analysis; assay type: cell-based; conditions: dose 8-200 nM
T3 sequence (whole entry): T2 sequence (Q06124 whole entry)

[25] = Homo sapiens, MV4-11, read-out: Activity

C[C@@H]1OCC2(CCN(c3cnc(Sc4cccc(NC(=O)CCC(=O)NCCOCCNc5ccc6c(c5)C(=O)N(C5CCC(=O)NC5=O)C6=O)c4Cl)c(N)n3)CC2)[C@@H]1N (some centres undefined)
Activity [1]: < 5%

C[C@@H]1OCC2(CCN(c3cnc(Sc4cccc(N)c4Cl)c(N)n3)CC2)[C@@H]1N
IC50 (MV4-11 [2]): 60 nM | IC50 [3]: 17 nM

C[C@@H]1OCC2(CCN(c3cnc(Sc4cccc(NC(=O)CCC(=O)NCCCCCCCCCCCNc5cccc6c5C(=O)N(C5CCC(=O)NC5=O)C6=O)c4Cl)c(N)n3)CC2)[C@@H]1N (some centres undefined)
Activity [1]: 26%

CC1(N)CCN(c2cnc(-c3cccc(Cl)c3Cl)c(N)n2)CC1
IC50 (MV4-11 [2]): 475 nM | Activity (MV4-11 [4]): 94% | Activity (MV4-11 [5]): 3.98% | Activity (MV4-11 [6]): 4.52% | Activity (MV4-11 [7]): 0.078% | Activity (MV4-11 [8]): 88.5% | Activity (MV4-11 [9]): 4.68% | Activity (MV4-11 [10]): 6.43% | Activity (MV4-11 [11]): 0.099% | Activity (MV4-11 [12]): 86.5% | Activity (MV4-11 [13]): 5.08% | Activity (MV4-11 [14]): 7.74% | Activity (MV4-11 [15]): 0.098% | IC50 (MV4-11 [16]): 803 nM | IC50 (MV4-11 [17]): 572 nM | Activity (MV4-11 [18]): Active

C[C@@H]1OCC2(CCN(c3cnc(Sc4cccc(NC(=O)CCC(=O)NCCOCCOCCNc5cccc6c5C(=O)N(C5CCC(=O)NC5=O)C6=O)c4Cl)c(N)n3)CC2)[C@@H]1N (some centres undefined)
Activity [1]: 25%

C[C@@H]1OCC2(CCN(c3cnc(Sc4cccc(NC(=O)CCC(=O)NCCOCCOCCOCCNc5ccc6c(c5)C(=O)N(C5CCC(=O)NC5=O)C6=O)c4Cl)c(N)n3)CC2)[C@@H]1N (some centres undefined)
Activity [1]: < 5%

C[C@@H]1OCC2(CCN(c3cnc(Sc4cccc(NC(=O)CCC(=O)NCCOCCNc5cccc6c5C(=O)N(C5CCC(=O)NC5=O)C6=O)c4Cl)c(N)n3)CC2)[C@@H]1N (some centres undefined)
Activity [1]: 6%

C[C@@H]1OCC2(CCN(c3cnc(Sc4cccc(NC(=O)CCC(=O)NCCCOCCOCCOCCCNc5ccc6c(c5)C(=O)N(C5CCC(=O)NC5=O)C6=O)c4Cl)c(N)n3)CC2)[C@@H]1N (some centres undefined)
Activity [1]: 42%

C[C@@H]1OCC2(CCN(c3cnc(Sc4cccc(NC(=O)CCC(=O)NCCCOCCOCCOCCCNc5cccc6c5C(=O)N(C5CCC(=O)NC5=O)C6=O)c4Cl)c(N)n3)CC2)[C@@H]1N (some centres undefined)
Activity [1]: 46% | Activity [19]: Dose-Dependent Effect | DC50 [20]: 6.02 nM | Activity [21]: > 50% | Activity [22]: > 90% | IC50 (MV4-11 [2]): 207 nM | Activity (MV4-11 [23]): Dose-Dependent Effect | viability at 0.07 µM (MV4-11 [4]; [25]): 87.5% | Activity (MV4-11 [5]): 4.76% | Activity (MV4-11 [6]): 8.01% | Activity (MV4-11 [7]): 0.175% | viability at 0.2 µM (MV4-11 [8]; [25]): 81% | Activity (MV4-11 [9]): 7.23% | Activity (MV4-11 [10]): 11.3% | Activity (MV4-11 [11]): 0.39% | viability at 0.6 µM (MV4-11 [12]; [25]): 76.9% | Activity (MV4-11 [13]): 7.88% | Activity (MV4-11 [14]): 14.3% | Activity (MV4-11 [15]): 0.907% | Activity [24]: inactive | IC50 (MV4-11 [16]): 2630 nM | IC50 (MV4-11 [17]): 207 nM | IC50 [3]: 202 nM

C[C@@H]1OCC2(CCN(c3cnc(Sc4cccc(NC(=O)CCC(=O)NCCCCCCCCCCNc5cccc6c5C(=O)N(C5CCC(=O)NC5=O)C6=O)c4Cl)c(N)n3)CC2)[C@@H]1N (some centres undefined)
Activity [1]: 0%

C[C@@H]1OCC2(CCN(c3cnc(Sc4cccc(NC(=O)CCC(=O)NCCCCCCCCCCCCCNc5cccc6c5C(=O)N(C5CCC(=O)NC5=O)C6=O)c4Cl)c(N)n3)CC2)[C@@H]1N (some centres undefined)
Activity [1]: 8%

C[C@@H]1OCC2(CCN(c3cnc(Sc4cccc(NC(=O)CCC(=O)NCCCCCCCCCCCCNc5cccc6c5C(=O)N(C5CCC(=O)NC5=O)C6=O)c4Cl)c(N)n3)CC2)[C@@H]1N (some centres undefined)
Activity [1]: 18%

C[C@@H]1OCC2(CCN(c3cnc(Sc4cccc(NC(=O)CCC(=O)NCCCCCCCCCNc5cccc6c5C(=O)N(C5CCC(=O)NC5=O)C6=O)c4Cl)c(N)n3)CC2)[C@@H]1N (some centres undefined)
Activity [1]: 23%

C[C@@H]1OCC2(CCN(c3cnc(Sc4cccc(NC(=O)CCC(=O)NCCCCCCCCNc5cccc6c5C(=O)N(C5CCC(=O)NC5=O)C6=O)c4Cl)c(N)n3)CC2)[C@@H]1N (some centres undefined)
Activity [1]: 22%

C[C@@H]1OCC2(CCN(c3cnc(Sc4cccc(NC(=O)CCC(=O)NCCOCCOCCNc5ccc6c(c5)C(=O)N(C5CCC(=O)NC5=O)C6=O)c4Cl)c(N)n3)CC2)[C@@H]1N (some centres undefined)
Activity [1]: < 5%

C[C@@H]1OCC2(CCN(c3cnc(Sc4cccc(NC(=O)CCC(=O)NCCOCCOCCOCCNc5cccc6c5C(=O)N(C5CCC(=O)NC5=O)C6=O)c4Cl)c(N)n3)CC2)[C@@H]1N (some centres undefined)
Activity [1]: 28%
